Reference: ChEMBL document CHEMBL1128317, “Phenoxypropylamines: a new series of squalene synthase inhibitors” (J Med Chem, 1995)

These compounds were tested against T1, Squalene synthase (Rattus norvegicus, UniProt Q02769) (assay: Inhibition of rat microsomal squalene synthase).
T1 sequence (Q02769 whole entry): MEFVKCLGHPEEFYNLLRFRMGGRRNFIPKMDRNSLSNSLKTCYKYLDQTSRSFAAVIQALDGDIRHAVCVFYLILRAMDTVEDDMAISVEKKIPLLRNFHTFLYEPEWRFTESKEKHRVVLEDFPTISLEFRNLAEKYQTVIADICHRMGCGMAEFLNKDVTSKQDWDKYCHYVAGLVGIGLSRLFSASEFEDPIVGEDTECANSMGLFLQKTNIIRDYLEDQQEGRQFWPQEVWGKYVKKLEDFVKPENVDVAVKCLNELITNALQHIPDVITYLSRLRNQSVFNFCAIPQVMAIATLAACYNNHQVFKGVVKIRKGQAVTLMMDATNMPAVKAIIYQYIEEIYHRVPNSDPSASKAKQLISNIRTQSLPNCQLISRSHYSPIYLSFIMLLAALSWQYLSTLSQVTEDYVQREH
In short: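 Rat liver microsomal protein (20 μg) incubated at 37 °C in 50 mM potassium phosphate with 4.95 mM MgCl2, 9.9 mM KF and 0.9 mM NADPH. 1-[3H]farnesyl pyrophosphate was added to 20 μM final, and the reaction was stopped after 15 min with 4% KOH. Labeled squalene was isolated on a C18 column. IC50 was derived from % inhibition versus controls (duplicates per concentration, 6–8 controls).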

SMILES | IC50 [nM]
C=CCc1cc(N)ccc1OCCCNC(C)C | 250
C=CCc1cc(-c2ccccc2)ccc1OCCCNC(C)C | 0.004
CC(C)NCCCOc1ccccc1Cc1ccccc1 | 12
CCC(=O)Nc1ccc(OCC(O)CNC(C)C)c(Cc2ccccc2)c1 (stereo not given) | 900
CC(C)NCC(O)COc1ccccc1Cc1ccccc1 (stereo not given) | 8800
C=CCc1cc(C(=O)CCC)ccc1OCCCNC(C)C | 1
C=CCc1cc(C(=O)CCC)ccc1OCC(O)CNC(C)C (stereo not given) | 4.5
CC(C)NCC(O)COc1ccc(-c2ccccc2)cc1 (stereo not given) | 3000
C=CCc1ccccc1OCCCNC(C)C | 56
C=CCc1ccccc1OCC(O)CNC(C)C (stereo not given) [ALPRENOLOL] | 4200
C=CCc1cc(C(=O)OCC)ccc1OCCCNC(C)C | 0.05
CC(C)=CCC/C(C)=C/c1ccccc1OCCCN(C)C(C)C | > 2500
CC(C)=CCC/C(C)=C/CC/C(C)=C/CCOP(=O)(O)C(=O)O | 30000

Second part, the compound after the results:

IC50 [nM] | SMILES
1400 | CCOC(=O)c1ccc(OCC(O)CNC(C)C)cc1 (stereo not given)
600 | CC(C)NCCCOc1cccc(-c2ccccc2)c1
> 2500 | CC(=O)Nc1ccc(OCCCNC(C)C)cc1
0.6 | C=CCc1cc(OCCCC)ccc1OCCCNC(C)C
3 | CCC(=O)Oc1ccc(OCCCNC(C)C)cc1
0.6 | CCC(=O)Nc1ccc(OCCCNC(C)C)c(Cc2ccccc2)c1
5 | C=CCc1cc(NC(=O)CC)ccc1OCCCNC(C)C
170 | CC(C)NCCCOc1ccc(-c2ccccc2)cc1
65 | C=CCc1cc(NC(C)=O)ccc1OCCCNC(C)C
56 | CCCCOc1ccc(OCCCNC(C)C)cc1
> 2500 | CC(C)NCCCOc1ccc(-c2cccnc2)cc1
3300 | CCCCOc1ccc(OCC(CNC(C)C)OC)cc1 (stereo not given)
